{"source": "paper PMC2998183", "about": "(Journal of nuclear medicine : official publication, Society …, 2010)", "key": {"[1]": {"target": "melanocortin-1 (MC1) receptor (Mus musculus, UniProt Q01727)", "sequence (Q01727 whole entry)": "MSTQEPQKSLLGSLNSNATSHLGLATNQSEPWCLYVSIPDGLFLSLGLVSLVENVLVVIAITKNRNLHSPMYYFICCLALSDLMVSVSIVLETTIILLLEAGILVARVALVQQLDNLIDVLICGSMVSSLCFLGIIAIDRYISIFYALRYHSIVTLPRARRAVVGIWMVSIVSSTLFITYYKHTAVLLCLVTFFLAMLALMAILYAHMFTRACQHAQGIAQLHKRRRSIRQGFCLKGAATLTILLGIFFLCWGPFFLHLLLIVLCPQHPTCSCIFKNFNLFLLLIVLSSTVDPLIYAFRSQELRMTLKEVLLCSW", "settings": "read-out: MC1 receptor binding affinity; B16/F1 cells; ref [17], [21]; cited from earlier work"}, "MC1 receptor": {"system": "MC1 receptor", "settings": "cited from earlier work"}, "[2]": {"system": "B16/F1 melanoma-bearing C57 mice", "assay": "Biodistribution in B16/F1 melanoma-bearing C57 mice", "type": "in vivo, mouse"}, "[3]": {"assay": "Biodistribution in B16/F1 melanoma-bearing C57 mice", "type": "in vivo, mouse", "settings": "female, C57, mouse, urine, iv, 0.037 MBq, total radioactivity, percent injected dose, 0.5 h post-injection"}, "B16/F1 melanoma cells [4]": {"system": "B16/F1 melanoma cells", "assay": "Cellular efflux in B16/F1 melanoma cells", "type": "cell-based", "settings": "2 h after incubating cells in culture medium", "summary_of_the_method": "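B16/F1 cells were loaded with ¹¹¹In-labelled test compound for 2 h at 25°C, then given 2 ice-cold PBS rinses to remove non-specifically bound activity. Radioactivity released into the culture medium was monitored. At 20, 40, 60, 90 and 120 min, cell-surface and intracellular radioactivity were collected separately and gamma-counted.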"}, "[5]": {"assay": "Urinary metabolites by RP-HPLC", "type": "in vivo, mouse", "settings": "urine, 2 h post-injection", "summary_of_the_method": "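A C57 mouse bearing a B16/F1 flank tumour (1×10⁶ cells s.c., 10 days) received 37 MBq (1 mCi) ¹¹¹In-labelled test compound via the tail vein. It was euthanized at 2 h and urine collected. Urine was centrifuged at 16,000g for 5 min, and aliquots were analysed by RP-HPLC using a 20-min 18–28% acetonitrile/20 mM HCl gradient.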"}, "B16/F1 melanoma cells [6]": {"system": "B16/F1 melanoma cells", "assay": "Cellular internalization in B16/F1 melanoma cells", "type": "cell-based", "settings": "25°C", "summary_of_the_method": "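B16/F1 cells, washed twice in binding medium (DMEM, 25 mM HEPES pH 7.4, 0.2% BSA, 0.3 mM 1,10-phenanthroline), incubated at 25°C for 20, 40, 60, 90 and 120 min (n=3) with ~200,000 cpm HPLC-purified ¹¹¹In-labelled test compound. Cells rinsed in ice-cold 0.2% BSA/0.01 M PBS pH 7.4. Membrane-bound activity stripped with 40 mM sodium acetate pH 4.5, 0.9% NaCl, 0.2% BSA. Internalized activity recovered by 1 N NaOH lysis (5 min). Both fractions gamma-counted.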"}, "[7]": {"assay": "In vitro serum stability in mouse serum monitored by RP-HPLC", "type": "in vitro ADME", "settings": "37 °C, 24 h", "summary_of_the_method": "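Test compound was labelled with ¹¹¹In in 0.5 M NH₄OAc pH 4.5 at 75°C for 45 min, and unbound ¹¹¹In was scavenged with EDTA. It was purified by C-18 RP-HPLC (20-min 18–28% acetonitrile gradient in 20 mM HCl). The purified label was incubated in mouse serum at 37°C for 24 h, with degradation monitored by RP-HPLC.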"}, "[8]": {"system": "B16/F1 melanoma-bearing C57 mice", "settings": "mouse, in vivo, 4 h; cited from earlier work"}}, "note": "Positions of bridges follow the written chain, without caps; N, C: chain ends. Non-standard residues stand in square brackets, D forms with d. No end group written: not given here. *: point of attachment. DOTA = O=C(O)CN1CCN(CC(=O)O)CCN(CC(=O)*)CCN(CC(=O)O)CC1; Nle = CCCC[C@H](N)C(=O)O", "data": [{"molecule": "DOTA-Gly-Glu-c[Lys-Nle-Glu-His-DPhe-Arg-Trp-Gly-Arg-Pro-Val-Asp] ({DOTA}-GEK[Nle]EH[dF]RWGRPVD; lactam 3-14; not fully specified) [DOTA-GlyGlu-CycMSH]", "values": [{"measurement": "IC50", "setting": "[1]", "value": 0.9, "unit": "nM"}]}, {"molecule": "Ac-Nle-c[Asp-His-DPhe-Arg-Trp-Lys(CONH2)] [MT-II]", "values": [{"measurement": "MC1 receptor binding affinity compared with native α-MSH peptide", "setting": "MC1 receptor; ref [27], [28]", "value": "higher MC1 receptor binding affinity"}, {"measurement": "MC1 receptor dissociation rate compared with native α-MSH peptide", "setting": "MC1 receptor; ref [27], [28]", "value": "slower MC1 receptor dissociation rate"}]}, {"molecule": "CCCC[C@H](NC(=O)CN1CCN(CC(=O)O)CCN(CC(=O)O)CCN(CC(=O)O)CC1)C(=O)N[C@H]1CC(=O)NCCCC[C@@H](C(N)=O)NC(=O)[C@H](Cc2c[nH]c3ccccc23)NC(=O)[C@H](CCCNC(=N)N)NC(=O)[C@@H](Cc2ccccc2)NC(=O)[C@H](Cc2c[nH]cn2)NC1=O", "note": "[^111In-DOTA-Nle-CycMSHhex, metal not drawn]", "values": [{"measurement": "Tumor uptake with NDP-MSH co-injection as percent of tumor uptake without", "setting": "[2]; 10 μg non-radiolabeled NDP-MSH co-injection, 2 h", "value": 4.2, "unit": "%"}, {"measurement": "Reduction of kidney uptake value by L-lysine co-injection", "setting": "[2]; 2 h post-injection", "value": 30, "unit": "%"}, {"measurement": "Renal uptake value as percent of that of ^111In-DOTA-GlyGlu-CycMSH", "setting": "[2]; 2 h post-injection", "value": 72.8, "unit": "%"}, {"measurement": "Tumor uptake value, times that of ^111In-DOTA-GlyGlu-CycMSH", "setting": "[2]; 2 h post-injection", "value": 1.86, "unit": "times"}, {"measurement": "Tumor uptake value, times that of ^111In-DOTA-Re(Arg^11)CCMSH", "setting": "[2]; 2 h post-injection", "value": 1.12, "unit": "times"}, {"measurement": "Renal uptake value as percent of that of ^111In-DOTA-GlyGlu-CycMSH", "setting": "[2]; 4 h post-injection", "value": 82.4, "unit": "%"}, {"measurement": "Tumor uptake value, times that of ^111In-DOTA-Re(Arg^11)CCMSH", "setting": "[2]; 4 h post-injection", "value": 0.98, "unit": "times"}, {"measurement": "Tumor uptake value, times that of ^111In-DOTA-Re(Arg^11)CCMSH", "setting": "[2]; 24 h post-injection", "value": 1.29, "unit": "times"}, {"measurement": "Percent of tumor activity at 2 h post-injection remaining in tumors at 24 h", "setting": "[2]; 24 h vs 2 h post-injection", "value": 54.3, "unit": "%"}, {"measurement": "dose excreted at 0.5 h", "setting": "[3]", "value": "57 ± 3.91", "unit": "%"}, {"measurement": "Internalized activity remained inside the cells", "setting": "B16/F1 melanoma cells [4]", "value": "89.5±1.9", "unit": "%"}, {"measurement": "Urinary metabolite analysis by RP-HPLC", "setting": "[5]", "value": "remained intact"}, {"measurement": "Cellular uptake activity internalized", "setting": "B16/F1 melanoma cells [6]; 20 min post incubation", "value": "72.9±3.5", "unit": "%"}, {"measurement": "Cellular uptake activity internalized", "setting": "B16/F1 melanoma cells [6]; 120 min post incubation", "value": "88.3±0.7", "unit": "%"}, {"measurement": "Stability in mouse serum", "setting": "[7]", "value": "stable"}]}, {"molecule": "[Nle^4, D-Phe^7]- α-MSH [NDP-MSH]", "values": [{"measurement": "Affinity for the MC1 receptor present on the melanoma cells", "setting": "MC1 receptor; stated without reference", "value": "picomolar"}]}, {"molecule": "^99mTc(CO)3-pz-βAla-Nle-cyclo[Asp-His-D-Phe-Arg-Trp-Lys]-NH2", "values": [{"measurement": "Kidneys uptake", "setting": "[8]", "value": "32.12 ± 1.57", "unit": "%ID/g"}, {"measurement": "Liver uptake", "setting": "[8]", "value": "22.86 ± 1.17", "unit": "%ID/g"}, {"measurement": "Melanoma uptake", "setting": "[8]", "value": "11.31 ± 1.81", "unit": "%ID/g"}]}, {"molecule": "[Ac-Nle^4,Asp^5,D-Phe^7,Lys^11(pz-^99mTc(CO)3)]α-MSH4–11", "values": [{"measurement": "Melanoma uptake", "setting": "[8]", "value": "4.24 ± 0.94", "unit": "%ID/g"}]}]}
